Source: PubChem (several laboratories)
This is a sample that favours compounds with a hit; in the whole collection about 2.2% have one here.
ABHD5 PLIN5 PPI: ABHD5-PLIN5 interaction inhibitors, primary screen, cell lysate, split luciferase complementation, luminescence; Perilipin-5 (Homo sapiens) + 1-acylglycerol-3-phosphate O-acyltransferase ABHD5 (Homo …; Split G. princeps luciferase complementation, 4 h; inhibition, % at 4 µM; 360,000 tested, 0.78% active; AID 602281, 2012;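 active = inhibition above the mean inhibition across every tested compound plus 3 SD, cut at about 22% in these data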
HKDC1 inhibitor: HKDC1 hexokinase inhibitors, primary screen, biochemical, fluorescence, uHTS. Q2TB90. recombinant HKDC1, G6PDH/diaphorase resazurin coupled fluorescence. inhibition, % at 20 µM. 340,000 tested, 0.16% active. AID 493160, 2011;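 active = inhibition above about 35% when tested at 20 µM, limit read from the data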
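Assay system: in-house recombinant HK5 (HKDC1) enzyme. Input: HKDC1 at 5 µg/mL. Medium: Tris pH 8.0 buffer with MgCl2, Tween-20, BSA, BME. Dosing: single 20 µM dose. Schedule: 90 min reaction incubation at room temperature, dark. Signal: resazurin-to-resorufin fluorescence via G6PDH and diaphorase coupling, 525/613 nm. Controls: DMSO-enzyme wells negative, buffer-substituted wells positive.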
Exocytosis inh: LAMP-1 surface exposure blockers, TALL-104 cells – cell-based, flow cytometry, MLPCN library, primary screen; TALL-104 LAMP-1 surface exposure; cells stimulated with thapsigargin and PMA; inhibition, % at 10 µM; 360,000 tested, 0.66% active;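 active = inhibition above about 55%, limit read from the data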
PfGluPho inh: PfG6PD enzyme inhibitors, primary screen, biochemical, fluorescence intensity, uHTS. glucose-6-phosphate dehydrogenase-6-phosphogluconolactonase (Plasmodium falciparum 3D7). PfGluPho enzyme, NADPH resazurin-diaphorase fluorescence. inhibition, % at 20 µM. 350,000 tested, 0.78% active;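 active = inhibition reaching at least a set limit at 20 µM in the primary screen, cut at about 59% in these data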
ABHD5-PLIN5 conf: ABHD5-PLIN5 interaction inhibitors, confirmation, biochemical, luminescence | shares compounds with ABHD5 PLIN5 PPI | inhibition, % at 4 µM | 2,200 tested, 67% active; in the data active = inhibition above about 23%
HNF4 split-luc: HNF4 dimerization inhibitors, counter-screen for ABHD5-PLIN5 interaction inhibitor project, biochemical, split-luciferase complementation, luminescence; inhibition, % at 4 µM; shares compounds with ABHD5 PLIN5 PPI; 2,200 tested, 77% active;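 active = mean inhibition across replicate wells exceeding the computed hit threshold, cut at about 13% in these data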;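 also: light from luciferase halves that rejoin when HNF4 fusion proteins dimerize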
Target sequence (P41235 whole entry, looked up, the tested form may be a part): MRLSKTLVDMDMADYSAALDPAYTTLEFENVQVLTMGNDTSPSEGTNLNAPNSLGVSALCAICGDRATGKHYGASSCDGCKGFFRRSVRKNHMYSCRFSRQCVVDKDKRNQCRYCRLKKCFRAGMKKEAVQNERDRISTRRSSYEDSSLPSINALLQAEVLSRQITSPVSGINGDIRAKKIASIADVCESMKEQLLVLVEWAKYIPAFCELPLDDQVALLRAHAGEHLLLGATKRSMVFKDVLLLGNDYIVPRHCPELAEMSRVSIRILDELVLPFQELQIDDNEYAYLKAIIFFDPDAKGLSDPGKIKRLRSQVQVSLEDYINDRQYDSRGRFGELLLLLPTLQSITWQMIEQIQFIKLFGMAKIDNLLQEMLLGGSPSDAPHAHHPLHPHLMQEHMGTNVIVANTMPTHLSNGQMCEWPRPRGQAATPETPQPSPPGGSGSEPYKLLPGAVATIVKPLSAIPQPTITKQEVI
Of the large screens only hits and unclear results are named; the others gave an inactive call (follow-up assays come after a bar, where shown).

O=C(CC1C(=O)NCCN1C1CCCC1)NCc1cccc(OC(F)(F)F)c1 (stereo not given)	none
O=C(COC(=O)Cc1n[nH]c(=O)c2ccccc12)Nc1ccc(Cl)cc1F	none
C=CCn1cccc(/C=C/C(=O)c2ccc(C(C)(C)C)cc2)c1=S	ABHD5 PLIN5 PPI 46 | ABHD5-PLIN5 conf 75 | HNF4 split-luc 90
CC(NC(=O)Cc1ccc(S(=O)(=O)N2CCOCC2)s1)c1ccc(Cl)c(Cl)c1 (stereo not given)	none
Cc1ccc(/C=C/C(=O)Nc2ccc(N(C)C)cc2)o1	none
O=C(NNC(=O)C1CC1)c1ccccc1[N+](=O)[O-]	ABHD5 PLIN5 PPI 32 | ABHD5-PLIN5 conf inactive | HNF4 split-luc inactive
Oc1c(CN2CCOCC2)cc(CN2CCOCC2)c(O)c1CN1CCOCC1	ABHD5 PLIN5 PPI 55.0 | ABHD5-PLIN5 conf 78.7 | HNF4 split-luc 108.0
O=C(NCc1ccco1)c1ccc(C(=O)NCc2ccco2)cc1	none
O=[N+]([O-])c1ccc(N2CCc3ccccc3C2)cc1	ABHD5 PLIN5 PPI 31 | ABHD5-PLIN5 conf 60 | HNF4 split-luc 58
COc1ccccc1/C=C/C=N/n1c(-c2ccc(F)cc2)n[nH]c1=S	ABHD5 PLIN5 PPI 52 | ABHD5-PLIN5 conf inactive | HNF4 split-luc inactive
COc1ccc(CC(NC(C)=O)C(=O)NC2CCN(C(=O)C3CCCCC3)CC2)cc1OC (stereo not given)	none
CCC(=O)Nc1ccc2c(c1)OCCO2	none
C[C@H](CO)N1C[C@H](C)[C@@H](CN(C)C(=O)Nc2ccc3c(c2)OCO3)Oc2ccc(NC(=O)Cn3cnnn3)cc2C1=O	none
COC(=O)C1=C(O)/C(=C\c2ccc(CNS(=O)(=O)c3ccc(Cl)cc3)o2)N=C1C	ABHD5 PLIN5 PPI 31.6 | ABHD5-PLIN5 conf 28.8 | HNF4 split-luc 39.0
Cc1cccc(C(=O)NCCCn2ccnc2)c1C	ABHD5 PLIN5 PPI 101.9 | ABHD5-PLIN5 conf inactive | HNF4 split-luc inactive
O=[N+]([O-])/C=C\c1ccc(N2CCOCC2)cc1	ABHD5 PLIN5 PPI 65 | ABHD5-PLIN5 conf 88 | HNF4 split-luc 89
CN(CC(=O)NCCCc1ccccc1)Cc1ccc(Br)cc1	none
COCC1CCN(Cc2cn(-c3ccccc3F)nc2-c2cc(C)sc2C)CC1	none
O=C1N(Cc2ccccc2)CC2(Br)COCOC12O (stereo not given)	ABHD5 PLIN5 PPI 39 | ABHD5-PLIN5 conf 93 | HNF4 split-luc 102
O=C(C[n+]1ccc2ccccc2c1)c1ccc2ccc3ccccc3c2c1	ABHD5 PLIN5 PPI 28 (no result: HKDC1 inhibitor, PfGluPho inh) | ABHD5-PLIN5 conf inactive | HNF4 split-luc inactive
O=c1[nH]c(/C=C/c2cccc([N+](=O)[O-])c2)c([N+](=O)[O-])c(=O)[nH]1	ABHD5 PLIN5 PPI 25 | ABHD5-PLIN5 conf 91 | HNF4 split-luc 85
CC1CCCCN1C(=O)C1COc2ccccc2O1 (stereo not given)	none
O=C(NC1(O)C(=O)c2ccccc2C1=O)c1ccc(C(F)(F)F)cc1	ABHD5 PLIN5 PPI 28 | ABHD5-PLIN5 conf 54 | HNF4 split-luc 64
CC1CC(C)CN(C(=O)COC(=O)c2cc([N+](=O)[O-])ccc2N2CCOCC2)C1 (stereo not given)	none
CC1=NOC(=O)/C1=C\c1ccc(-c2ccc(Cl)c(C(=O)O)c2)o1	none
Cc1ccc(/C=N/Nc2nncc(-c3ccccc3)n2)o1	none
COCCCN1CCN(C2Cc3ccccc3Sc3ccc(Cl)cc32)CC1 (stereo not given)	ABHD5 PLIN5 PPI 25 | ABHD5-PLIN5 conf inactive | HNF4 split-luc inactive
COc1ccccc1C=CC(=O)C=Cc1ccccc1OC	ABHD5 PLIN5 PPI 32.3 | ABHD5-PLIN5 conf 72.4 | HNF4 split-luc 44.7
Cc1cccc(C(=O)N2CCCCCC2)c1[N+](=O)[O-]	ABHD5 PLIN5 PPI 73.9 | ABHD5-PLIN5 conf inactive | HNF4 split-luc inactive
COc1ccc(N=Nc2ccc(N)nc2N)cc1	none
Cc1ccccc1NC(=O)NCc1ccccn1	none
COc1ccc(/C=C/CN2CCCC(C(=O)c3ccc(OC)c(F)c3)C2)cc1 (stereo not given)	none
Cc1ccc(S(=O)(=O)N[C@@H](Cc2ccccc2)C(=O)CCl)cc1	ABHD5 PLIN5 PPI 53.0 | ABHD5-PLIN5 conf 93.0 | HNF4 split-luc 89.7
CC1CCN(S(=O)(=O)c2ccc(NC(=O)Cc3ccccc3)cc2)CC1	ABHD5 PLIN5 PPI 33 | ABHD5-PLIN5 conf 50 | HNF4 split-luc inactive
COc1ccc2ccccc2c1CNC(C)c1ccccc1 (stereo not given)	none
Cc1ccc(/C=C/C(=O)Nc2ccc(S(N)(=O)=O)cc2)o1	ABHD5 PLIN5 PPI 36 | ABHD5-PLIN5 conf 64 | HNF4 split-luc 81
CCOC(=O)c1c(NC(=O)c2nn(CC)cc2Br)sc2c1CCCCC2	none
Cc1nc(Cl)c(Cl)n1CCOc1ccccc1	none
Cc1ccc(S(=O)(=O)NC(Cc2ccccc2)C(=O)NN)cc1 (stereo not given)	none
Cn1c(=O)[nH]c(=O)c2c1[nH]c(=S)n2Cc1ccc(Cl)cc1	none
O=C(CCl)N1N=C(c2ccco2)CC1c1ccco1 (stereo not given)	ABHD5 PLIN5 PPI 38 | ABHD5-PLIN5 conf 25 | HNF4 split-luc 22
COc1ccc(CN(C(=O)/C=C/C(=O)c2ccc(OC)cc2O)C(C(=O)NC2CCCCC2)c2ccncc2)cc1 (stereo not given)	none
O=C(C=Cc1ccccn1)c1ccccc1	ABHD5 PLIN5 PPI 79 | ABHD5-PLIN5 conf 93 | HNF4 split-luc 103
O=C(CCNC(=O)c1ccc([N+](=O)[O-])cc1)NCc1ccco1	none
Cc1sc(C(C2C(=O)CC(C)(C)CC2=O)C2C(=O)CC(C)(C)CC2=O)cc1[N+](=O)[O-]	ABHD5 PLIN5 PPI 56, Exocytosis inh 73 | ABHD5-PLIN5 conf 92 | HNF4 split-luc 89
O=C(/C(=C/O)N=Nc1cccc(C(F)(F)F)c1)c1ccccc1	none
COc1ccc(N=Cc2ccccc2O)cc1	none
CSC1=NC(C)(C)C=C(/C=C/c2ccc(Cl)cc2)N1	ABHD5 PLIN5 PPI 23.9 | ABHD5-PLIN5 conf 45.5 | HNF4 split-luc 42.5
Cc1sc(NC(=O)c2ccccc2)c(C(=O)NC(C)C)c1C	none
